Activity calls are given as the source filed them. The rule behind the calls is not given here.
Key:
[1] = biological target: T1, ALK tyrosine kinase receptor (Homo sapiens, UniProt Q9UM73); assay: Binding affinity to wild-type human partial length ALK (I1088 to E1409 residues) expressed in mammalian expression system by KINOMEscan assay
[2] = test system: SU-DHL-1; assay: Growth inhibition of human SU-DHL1 cells after 3 days by luminescence-based CellTiter-Glo assay; type: functional, cell-based
[3] = test system: NCI-H2228; assay: Growth inhibition of human NCI-H2228 cells after 3 days by luminescence-based CellTiter-Glo assay; type: functional, cell-based; details: for IC50: NCI-H2228, 72 h
[4] = test system: SU-DHL-1; assay: Toxicity against human SU-DHL1 cells assessed as cell death over 100 nM after 3 days by luminescence-based CellTiter-Glo assay; details: su-dhl-1, 72 h
[5] = biological target: T1, ALK tyrosine kinase receptor; assay: Inhibition of ALK autophosphorylation at Y1507 residue in human SU-DHL1 cells after 16 hrs by Western blot analysis; type: cell-based
In short: (§1)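 SU-DHL-1 or NCI-H2228 cells, grown in RPMI-1640 with 10% FBS at 37 °C under 5% CO₂, were exposed to DMSO or serial dilutions of compound (up to 100 nM) for 16 h. Cells were lysed in Laemmli buffer and run on SDS-PAGE/PVDF immunoblots probed for ALK, p-ALK Y1507, STAT3, p-STAT3 Y705 and GAPDH. Band levels were normalized to GAPDH. DC50 was taken from a variable-slope fit, triplicate independent experiments, mean ± SEM.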

[6] = biological target: T1, ALK tyrosine kinase receptor; assay: Inhibition of ALK autophosphorylation at Y1507 residue in human NCI-H2228 cells after 16 hrs by Western blot analysis; type: cell-based; in short: as §1
[7] = biological target: T2, Protein cereblon/ALK tyrosine kinase receptor/Echinoderm microtubule-associated protein-like 4 (Homo sapiens) (UniProt Q9UM73+Q9HC35+Q96SW2); assay: Induction of CRL4/CRBN ubiquitin ligase-mediated EML4-ALK fusion protein degradation in human NCI-H2228 cells assessed as reduction in STAT3 phosphorylation at Y705 residue after 16 hrs by Western blot analysis; type: cell-based; in short: as §1
[8] = biological target: T3, Protein cereblon/ALK tyrosine kinase receptor/Nucleophosmin (Homo sapiens) (UniProt Q9UM73+P06748+Q96SW2); assay: Induction of CRL4/CRBN ubiquitin ligase-mediated NPM-ALK fusion protein degradation in human SU-DHL1 cells assessed as reduction in NPM-ALK fusion protein levels at 100 nM after 16 hrs by Western blot analysis; type: cell-based; parameters: scale not given: the % may be the effect or the level left; in short: as §1
[9] = biological target: T1, ALK tyrosine kinase receptor; assay: Inhibition of ALK autophosphorylation at Y1507 residue in human SU-DHL1 cells at 100 nM after 16 hrs by Western blot analysis; type: cell-based; in short: as §1
[10] = biological target: T1, ALK tyrosine kinase receptor; assay: Inhibition of ALK in human SU-DHL1 cells assessed as reduction in STAT3 phosphorylation at Y705 residue at 100 nM after 16 hrs by Western blot analysis; type: cell-based; in short: as §1
[11] = biological target: T2, Protein cereblon/ALK tyrosine kinase receptor/Echinoderm microtubule-associated protein-like 4 (Homo sapiens); assay: Induction of CRL4/CRBN ubiquitin ligase-mediated EML4-ALK fusion protein degradation in human NCI-H2228 cells assessed as reduction in EML4-ALK fusion protein levels at 60 nM after 8 to 24 hrs hrs by Western blot analysis; type: cell-based
In short: (§2)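 Time course by immunoblot. SU-DHL-1 (30 nM) or NCI-H2228 (60 nM) cells in RPMI-1640 with 10% FBS were held at a fixed degrader concentration and harvested over time up to 24 h. Lysates in Laemmli buffer were blotted for ALK fusion protein, p-ALK Y1507 and p-STAT3 Y705, with GAPDH as the loading reference.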

[12] = biological target: T2, Protein cereblon/ALK tyrosine kinase receptor/Echinoderm microtubule-associated protein-like 4 (Homo sapiens); assay: Induction of CRL4/CRBN ubiquitin ligase-mediated EML4-ALK fusion protein degradation assessed as inhibition of ALK autophosphorylation at Y1507 residue in human NCI-H2228 cells at 60 nM after 8 to 24 hrs by Western blot analysis; type: cell-based; in short: as §2
[13] = biological target: T3, Protein cereblon/ALK tyrosine kinase receptor/Nucleophosmin (Homo sapiens); assay: Induction of CRL4/CRBN ubiquitin ligase-mediated NPM-ALK fusion protein degradation in human SU-DHL1 cells pretreated with MLN4924 for 2 hrs followed by compound addition at 100 nM and measured after 6 hrs by Western blot analysis; type: cell-based
[14] = biological target: T3, Protein cereblon/ALK tyrosine kinase receptor/Nucleophosmin (Homo sapiens); assay: Induction of CRL4/CRBN ubiquitin ligase-mediated NPM-ALK fusion protein degradation in human SU-DHL1 cells pretreated with MG-132 for 2 hrs followed by compound addition at 100 nM and measured after 6 hrs by Western blot analysis; type: cell-based
[15] = biological target: T3, Protein cereblon/ALK tyrosine kinase receptor/Nucleophosmin (Homo sapiens); assay: Induction of CRL4/CRBN ubiquitin ligase-mediated NPM-ALK fusion protein degradation in human SU-DHL1 cells pretreated with pomalidomide for 2 hrs followed by compound addition at 100 nM and measured after 6 hrs by Western blot analysis; type: cell-based
[16] = biological target: T1, ALK tyrosine kinase receptor; assay: Inhibition of ALK autophosphorylation at Y1507 residue in human SU-DHL1 cells pretreated with MG-132 for 2 hrs followed by compound addition at 100 nM and measured after 6 hrs by Western blot analysis; type: cell-based
[17] = biological target: T1, ALK tyrosine kinase receptor; assay: Inhibition of ALK autophosphorylation at Y1507 residue in human SU-DHL1 cells pretreated with MLN4924 for 2 hrs followed by compound addition at 100 nM and measured after 6 hrs by Western blot analysis; type: cell-based
[18] = biological target: T1, ALK tyrosine kinase receptor; assay: Inhibition of ALK autophosphorylation at Y1507 residue in human SU-DHL1 cells pretreated with pomalidomide for 2 hrs followed by compound addition at 100 nM and measured after 6 hrs by Western blot analysis; type: cell-based
[19] = biological target: T3, Protein cereblon/ALK tyrosine kinase receptor/Nucleophosmin (Homo sapiens); assay: Induction of CRL4/CRBN ubiquitin ligase-mediated NPM-ALK fusion protein degradation in human SU-DHL1 cells pretreated with ceritinib for 2 hrs followed by compound addition at 100 nM and measured after 6 hrs by Western blot analysis; type: cell-based
[20] = biological target: T3, Protein cereblon/ALK tyrosine kinase receptor/Nucleophosmin (Homo sapiens); assay: Induction of CRL4/CRBN ubiquitin ligase-mediated NPM-ALK fusion protein degradation in human SU-DHL1 cells pretreated at 100 nM for 2 hrs followed by compound washout and measured after 8 hrs by Western blot analysis; type: cell-based
In short: (§3)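 Washout in SU-DHL-1 cells: DMSO or 100 nM compound for 2 h, then a PBS wash and incubation in fresh medium for the indicated times. Lysates were immunoblotted for NPM-ALK, p-ALK Y1507 and p-STAT3 Y705, with GAPDH as the reference.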

[21] = biological target: T3, Protein cereblon/ALK tyrosine kinase receptor/Nucleophosmin (Homo sapiens); assay: Induction of CRL4/CRBN ubiquitin ligase-mediated NPM-ALK fusion protein degradation in human SU-DHL1 cells assessed as inhibition of ALK autophosphorylation at Y1507 residue pretreated at 100 nM for 2 hrs followed by compound washout and measured after 8 hrs by Western blot analysis; type: cell-based; in short: as §3
[22] = biological target: T3, Protein cereblon/ALK tyrosine kinase receptor/Nucleophosmin (Homo sapiens); assay: Induction of CRL4/CRBN ubiquitin ligase-mediated NPM-ALK fusion protein degradation in human SU-DHL1 cells assessed as reduction in STAT3 phosphorylation at Y705 residue pretreated at 100 nM for 2 hrs followed by compound washout and measured after 8 hrs by Western blot analysis; type: cell-based; in short: as §3
[23] = biological target: T2, Protein cereblon/ALK tyrosine kinase receptor/Echinoderm microtubule-associated protein-like 4 (Homo sapiens); assay: Induction of CRL4/CRBN ubiquitin ligase-mediated EML4-ALK fusion protein degradation in human NCI-H2228 cells assessed as reduction in STAT3 phosphorylation at Y705 residue at 60 nM after 8 to 24 hrs by Western blot analysis; type: cell-based; in short: as §2
[24] = test system: Mus musculus; assay: Toxicity in Swiss Albino mouse assessed as drug tolerability at 50 mg/kg, ip; type: organism-based; details: in vivo
In short: (§4)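 Male Swiss Albino mice received a single 50 mg/kg intraperitoneal dose, with clinical signs monitored. Plasma was sampled at 30 min, 1, 2, 4, 8 and 12 h post dose. Values are the average of 3 animals ± SD.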

[25] = Plasma concentration in Swiss Albino mouse at 50 mg/kg, ip after 2 hrs; type: ADME, organism-based; in short: as §4
[26] = Plasma concentration in Swiss Albino mouse at 50 mg/kg, ip after 12 hrs; type: ADME, organism-based; in short: as §4

| Kd [1] [nM] | Compound | growth inhibition (GI) [2] | growth inhibition (GI) [3] | Activity [4] | inhibition [5] | inhibition [6] | Activity [7] | Activity [8] [%] | inhibition [9] [%] | inhibition [10] [%] | Activity [11] | Activity [12] | Activity [13] | Activity [14] | Activity [15] | inhibition [16] | inhibition [17] | inhibition [18] | Activity [19] | Activity [20] | other results |
| --- | --- | --- | --- | --- | --- | --- | --- | --- | --- | --- | --- | --- | --- | --- | --- | --- | --- | --- | --- | --- | --- |
| 54 | Cc1cc(Nc2ncc(Cl)c(Nc3ccccc3S(=O)(=O)C(C)C)n2)c(OC(C)C)cc1C1CCN(CC(=O)NCCOCCOCCOCCOCCOCCNc2cccc3c2C(=O)N(C2CCC(=O)N(C)C2=O)C3=O)CC1 (configuration not stated) | inactive | inactive | – | – | – | – | – | – | – | – | – | – | – | – | – | – | – | – | – | – |
| – | Cc1cc(Nc2ncc(Cl)c(Nc3ccccc3S(=O)(=O)C(C)C)n2)c(OC(C)C)cc1C1CCNCC1 [CERITINIB] | – | – | Toxic | – | – | – | – | – | – | – | – | – | – | – | – | – | – | – | – | – |
| – | Cc1cc(Nc2ncc(Cl)c(Nc3ccccc3S(=O)(=O)C(C)C)n2)c(OC(C)C)cc1C1CCN(CC(=O)NCCOCCOCCOCCOCCOCCNc2cccc3c2C(=O)N(C2CCC(=O)NC2=O)C3=O)CC1 (configuration not stated) | – | – | Toxic | Dose-dependent effect | Dose-dependent effect | Dose-dependent effect | > 90 | > 90 | > 90 | Active | Active | inactive | inactive | inactive | Active | Active | Active | Active | inactive | Activity [21]: inactive; Activity [22]: inactive; IC50 [3]: 46 nM; Activity [23]: Active |
| – | Cc1cc(Nc2ncc(Cl)c(Nc3ccccc3S(=O)(=O)C(C)C)n2)c(OC(C)C)cc1C1CCN(CC(=O)NCCNc2cccc3c2C(=O)N(C2CCC(=O)NC2=O)C3=O)CC1 (configuration not stated) | – | – | Toxic | Dose-dependent effect | Dose-dependent effect | Dose-dependent effect | > 90 | > 90 | > 90 | Active | Active | inactive | inactive | inactive | Active | Active | Active | Active | inactive | Activity [21]: inactive; Activity [22]: inactive; IC50 [3]: 33 nM; Activity [24]: Non-Toxic; concentration at 2 h [25]: 3000 nM; concentration at 12 h [26]: 340 nM; Activity [23]: Active |
| 78 | Cc1cc(Nc2ncc(Cl)c(Nc3ccccc3S(=O)(=O)C(C)C)n2)c(OC(C)C)cc1C1CCN(CC(=O)NCCNc2cccc3c2C(=O)N(C2CCC(=O)N(C)C2=O)C3=O)CC1 (configuration not stated) | inactive | inactive | – | – | – | – | – | – | – | – | – | – | – | – | – | – | – | – | – | – |
